Test results reported in ChEMBL document CHEMBL1137637, “Quinuclidine derivatives as potential antiparasitics” (Antimicrob Agents Chemother, 2007).
In brackets after ≈: the same amount, converted by molar mass.

Key:
Leishmania amazonensis [1] = assay: Inhibition of sterol biosynthesis in Leishmania mexicana amazonensis promastigotes assessed as reduction in endogenous 5-dehydro episterol level at 10 uM after 96 hrs by gas-liquid chromatography; assay type: functional; set-up: scale not given: the % may be the effect or the level left
Outline: (§1)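 L. mexicana promastigotes exposed to compound for 96 h. Total lipids extracted and neutral sterols separated from polar lipids by silicic acid column chromatography. Sterols analysed by TLC and by quantitative capillary gas-liquid chromatography with mass spectrometry. Composition expressed as mass % of free sterols, compared with untreated control.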

Leishmania donovani = assay: Antileishmanial activity against Leishmania donovani MHOM/ET/67/L82 axenic amastigotes after 72 hrs by resazurin assay; assay type: functional, organism-based; settings: MHOM/ET/67/L82, 72 h
Outline: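 L. donovani MHOM/ET/67/L82 amastigotes grown axenically at 37°C in synthetic minimal medium at pH 5.4 with 10% heat-inactivated FBS under 5% CO2. 1 × 10⁵ amastigotes per well with seven threefold dilutions, 30 to 0.041 μg/ml. After 72 h, resazurin added for 2–4 h more. Fluorescence read at ex 536/em 588 nm. IC50 taken from sigmoidal curve. Run in duplicate, with an independent repeat for actives.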

Leishmania amazonensis [2] = assay: Inhibition of sterol biosynthesis in Leishmania mexicana amazonensis promastigotes assessed as reduction in endogenous cholesta-5,7,24-trien-3beta-ol level at 10 uM after 96 hrs by gas-liquid chromatography; assay type: functional; set-up: scale not given: the % may be the effect or the level left; outline: as §1
Leishmania amazonensis [3] = assay: Inhibition of sterol biosynthesis in Leishmania mexicana amazonensis promastigotes assessed as reduction in endogenous cholesta-7,24-dien-3beta-ol level at 10 uM after 96 hrs by gas-liquid chromatography; assay type: functional; set-up: scale not given: the % may be the effect or the level left; outline: as §1
Leishmania amazonensis [4] = assay: Antileishmanial activity against Leishmania mexicana amazonensis promastigotes by trypan blue exclusion method; assay type: functional, organism-based
Outline: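 L. mexicana amazonensis promastigotes cultured in liver infusion-tryptose medium with lactalbumin and 10% FCS at 26°C, unagitated. Cultures started at 2 × 10⁶ cells/ml and drug added at 0.5–1 × 10⁷ cells/ml. Density counted by electronic particle counter and hemocytometer. Viability by trypan blue exclusion. Triplicate growth experiments.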

[5] = target: T1, Farnesyltransferase, putative (Leishmania major, UniProt Q4Q5W4); assay: Inhibition of Leishmania major recombinant squalene synthase expressed in Escherichia coli by liquid scintillation counter
T1 sequence (Q4Q5W4 whole entry): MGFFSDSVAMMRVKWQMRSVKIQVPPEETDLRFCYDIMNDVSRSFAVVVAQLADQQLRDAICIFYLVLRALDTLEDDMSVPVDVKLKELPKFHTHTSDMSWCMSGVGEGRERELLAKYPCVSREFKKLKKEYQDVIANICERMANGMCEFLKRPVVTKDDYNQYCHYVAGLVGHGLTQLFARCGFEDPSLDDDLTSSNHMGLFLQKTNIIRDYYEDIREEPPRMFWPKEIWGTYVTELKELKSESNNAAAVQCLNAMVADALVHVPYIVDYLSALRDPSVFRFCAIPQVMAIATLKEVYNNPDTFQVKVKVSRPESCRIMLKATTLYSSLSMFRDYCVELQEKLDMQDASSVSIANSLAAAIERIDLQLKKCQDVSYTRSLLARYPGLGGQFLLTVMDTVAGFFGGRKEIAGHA
Outline: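 Soluble E. coli extract expressing L. major SQS truncated by 16 N-terminal and 40 C-terminal residues. Buffer: 50 mM phosphate pH 7.4, 20 mM MgCl2, 5 mM CHAPS, 1% Tween 80, 10 mM DTT, BSA, 0.25 mM NADPH, and a glucose-6-phosphate/G6PDH regenerating system. Substrate 0.5 μM radiolabelled farnesyl pyrophosphate. Squalene band counted by scintillation. IC50 from hyperbolic plot of five concentrations in duplicate, usually run twice.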

Trypanosoma cruzi = assay: Antitrypanosomal activity against trypomastigotes of Trypanosoma cruzi Tulahuen C2C4 containing lacZ gene in rat L6 cells after 4 days by chlorophenol red-beta-D-galactopyranoside/Nonidet assay; assay type: functional, organism-based; settings: Tulahuen C2C4, L6, 96 h
Outline: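 L-6 rat myoblasts seeded at 2,000 cells/well in RPMI 1640 with 10% FBS and 2 mM L-glutamine. After 24 h, 5,000 T. cruzi Tulahuen C2C4 lacZ trypomastigotes added with serial drug dilution. Incubated at 37°C in 5% CO2 for 4 days. CPRG/Nonidet substrate added and colour read at 540 nm after 2–4 h. IC50 from sigmoidal curve. Duplicate determinations.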

Leishmania amazonensis [6] = assay: Inhibition of sterol biosynthesis in Leishmania mexicana amazonensis promastigotes assessed as reduction in exogenous cholesterol level at 10 uM after 96 hrs by gas-liquid chromatography; assay type: functional; set-up: scale not given: the % may be the effect or the level left; outline: as §1
[7] = tested on: Trypanosoma brucei rhodesiense; assay: Trypanocidal activity against Trypanosoma brucei rhodesiense STIB 900 bloodstream form after 72 hrs by resazurin assay; assay type: functional, organism-based; settings: STIB 900, 72 h
Outline: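 T. b. rhodesiense STIB 900 bloodstream forms in MEM with 2-mercaptoethanol and 15% heat-inactivated horse serum, with serial drug dilutions. Incubated 72 h at 37°C in 5% CO2. Resazurin added for 2–4 h more, fluorescence read at ex 536/em 588 nm. IC50 from sigmoidal curve. Duplicate, with an independent repeat for actives.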

Squalene synthase = target: T2, Squalene synthase (Homo sapiens, UniProt P37268); assay: Inhibition of human recombinant squalene synthase expressed in Escherichia coli BL21(DE3 pLysS) up to 1 uM by liquid scintillation counter
T2 sequence (P37268 whole entry): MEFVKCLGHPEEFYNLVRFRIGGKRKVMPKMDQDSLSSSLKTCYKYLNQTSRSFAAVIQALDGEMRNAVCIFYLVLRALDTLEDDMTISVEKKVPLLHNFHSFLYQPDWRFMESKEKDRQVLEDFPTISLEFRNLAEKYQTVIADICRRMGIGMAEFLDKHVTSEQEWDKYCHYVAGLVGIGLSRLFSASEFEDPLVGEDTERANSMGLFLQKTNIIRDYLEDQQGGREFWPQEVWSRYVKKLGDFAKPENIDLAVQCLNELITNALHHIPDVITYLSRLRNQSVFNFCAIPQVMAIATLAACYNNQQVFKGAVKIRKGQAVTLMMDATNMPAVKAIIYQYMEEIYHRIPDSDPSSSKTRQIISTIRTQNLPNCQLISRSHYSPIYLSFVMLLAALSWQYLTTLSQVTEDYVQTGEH
Outline: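 Human SQS in extracts of E. coli BL21(DE3 pLysS) carrying pHSS16, assayed under the same conditions as the L. major enzyme. Buffer: phosphate pH 7.4, MgCl2, CHAPS, Tween 80, DTT, BSA, and NADPH with a regenerating system. Substrate 0.5 μM radiolabelled farnesyl pyrophosphate. Squalene band radioactivity counted by scintillation.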

L6 = assay: Cytotoxicity against rat L6 cells after 72 hrs by resazurin assay; assay type: cell-based; settings: L6, 72 h
Outline: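 L-6 cells seeded at 4 × 10⁴ cells/ml in RPMI 1640 with 10% FBS and 2 mM L-glutamine. After 24 h, medium replaced with serial drug dilution and incubated for 72 h at 37°C in 5% CO2. Resazurin added for 2–4 h, fluorescence read at ex 536/em 588 nm. IC50 from sigmoidal curve. Duplicate, with an independent repeat for actives.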

Leishmania amazonensis [8] = assay: Inhibition of sterol biosynthesis in Leishmania mexicana amazonensis promastigotes assessed as reduction in endogenous episterol level at 10 uM after 96 hrs by gas-liquid chromatography; assay type: functional; set-up: scale not given: the % may be the effect or the level left; outline: as §1
Plasmodium falciparum = assay: Antiplasmodial activity after 48 hrs against chloroquine and pyrimethamine-resistant Plasmodium falciparum K1 in human erythrocytes by [3H]hypoxanthine uptake; assay type: functional, organism-based
Outline: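 P. falciparum K1 in human red cells in RPMI 1640 with 5% Albumax, exposed to serial drug dilutions. Incubated 48 h at 37°C under reduced oxygen, then 0.5 μCi [³H]hypoxanthine per well for 24 h more. Cells harvested onto glass-fibre filters and counted by scintillation. Result expressed as % of untreated control, with IC50 from sigmoidal curve. Duplicate, plus an independent repeat for actives.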

Leishmania amazonensis [9] = assay: Inhibition of sterol biosynthesis in Leishmania mexicana amazonensis promastigotes assessed as reduction in exogenous cholesterol level at 3 uM after 96 hrs by gas-liquid chromatography; assay type: functional; set-up: scale not given: the % may be the effect or the level left; outline: as §1
Leishmania amazonensis [10] = assay: Inhibition of sterol biosynthesis in Leishmania mexicana amazonensis promastigotes assessed as reduction in endogenous cholesta-7,24-dien-3beta-ol level at 3 uM after 96 hrs by gas-liquid chromatography; assay type: functional; set-up: scale not given: the % may be the effect or the level left; outline: as §1
Leishmania amazonensis [11] = assay: Inhibition of sterol biosynthesis in Leishmania mexicana amazonensis promastigotes assessed as reduction in endogenous episterol level at 3 uM after 96 hrs by gas-liquid chromatography; assay type: functional; set-up: scale not given: the % may be the effect or the level left; outline: as §1
Leishmania amazonensis [12] = assay: Inhibition of sterol biosynthesis in Leishmania mexicana amazonensis promastigotes assessed as reduction in endogenous cholesta-5,7,24-trien-3beta-ol level at 3 uM after 96 hrs by gas-liquid chromatography; assay type: functional; set-up: scale not given: the % may be the effect or the level left; outline: as §1
Leishmania amazonensis [13] = assay: Inhibition of sterol biosynthesis in Leishmania mexicana amazonensis promastigotes assessed as reduction in endogenous 5-dehydro episterol level at 3 uM after 96 hrs by gas-liquid chromatography; assay type: functional; set-up: scale not given: the % may be the effect or the level left; outline: as §1
Leishmania amazonensis [14] = assay: Inhibition of sterol biosynthesis in Leishmania mexicana amazonensis promastigotes assessed as reduction in endogenous cholesta-5,7,24-trien-3beta-ol level at 1 uM after 96 hrs by gas-liquid chromatography; assay type: functional; set-up: scale not given: the % may be the effect or the level left; outline: as §1
Leishmania amazonensis [15] = assay: Inhibition of sterol biosynthesis in Leishmania mexicana amazonensis promastigotes assessed as reduction in endogenous episterol level at 1 uM after 96 hrs by gas-liquid chromatography; assay type: functional; set-up: scale not given: the % may be the effect or the level left; outline: as §1
Leishmania amazonensis [16] = assay: Inhibition of sterol biosynthesis in Leishmania mexicana amazonensis promastigotes assessed as reduction in endogenous 5-dehydro episterol level at 1 uM after 96 hrs by gas-liquid chromatography; assay type: functional; set-up: scale not given: the % may be the effect or the level left; outline: as §1
Leishmania amazonensis [17] = assay: Inhibition of sterol biosynthesis in Leishmania mexicana amazonensis promastigotes assessed as reduction in exogenous cholesterol level at 1 uM after 96 hrs by gas-liquid chromatography; assay type: functional; set-up: scale not given: the % may be the effect or the level left; outline: as §1

Compound | Activity (Leishmania amazonensis [1]) [%] | IC50 (Leishmania donovani) [µM] | Activity (Leishmania amazonensis [2]) [%] | Activity (Leishmania amazonensis [3]) [%] | MIC (Leishmania amazonensis [4]) [µM] | IC50 [5] [µM] | IC50 (Trypanosoma cruzi) [µM] | Activity (Leishmania amazonensis [6]) [%] | IC50 [7] [µM] | IC50 (Squalene synthase) | IC50 (L6) [µM] | Activity (Leishmania amazonensis [8]) [%] | IC50 (Plasmodium falciparum) [µM] | Activity (Leishmania amazonensis [9]) [%] | also measured
C(=C1CN2CCC1CC2)c1ccc(C2OCCO2)cc1 | 54.9 | 38.6 | 12.7 | 6.7 | > 10 | > 1 | > 111 | 14.1 | 12.5 | Not Active | 212 | 11.7 | 14.2 | – | –
OC[C@@H]1CC2CCN1C[C@@H]2C#Cc1ccc(OCc2ccccc2)cc1 (some centres not stated) | – | 7.4 | – | – | 10 (≈ 3.47 µg/mL) | > 1 | 3.4 | >99 | 1.2 | – | 16.1 | – | 0.6 | 61.4 | Activity (Leishmania amazonensis [10]): 15.9%; Activity (Leishmania amazonensis [11]): 22.7%
C(=C1/CN2CCC1CC2)/c1ccccc1 | 70.7 | > 151 | 3.7 | 2.8 | > 10 | > 1 | > 151 | 10.6 | 16 | Not Active | 382 | 12.2 | 0.8 | – | –
O=Cc1ccc(/C=C2\CN3CCC2CC3)cc1 | 62 | > 132 | 14 | 4.6 | > 10 | > 1 | > 132 | 11.2 | 13.1 | Not Active | > 396 | 8.2 | > 22 | – | –
OC[C@H]1CC2CCN1C[C@@H]2C#Cc1ccc(OCc2ccccc2)cc1 (some centres not stated) | – | 8 | – | – | 10 (≈ 3.47 µg/mL) | > 1 | 3.1 | >99 | 1.2 | – | 16.6 | – | 1.1 | 21.2 | Activity (Leishmania amazonensis [12]): 10.7%; Activity (Leishmania amazonensis [11]): 14.2%; Activity (Leishmania amazonensis [13]): 63.2%
C(=C1\CN2CCC1CC2)/c1ccc(C2OCCO2)cc1 | 57.9 | 77.7 | – | – | 10 (≈ 2.71 µg/mL) | > 1 | 30.2 | 42.1 | 10.3 | Not Active | 239 | – | 10 | – | –
c1ccc(CC2CN3CCC2CC3)cc1 (configuration not stated) | 2.8 | > 149 | 23.2 | 2.9 | > 10 | > 1 | 130 | 14.9 | 60.6 | Not Active | > 447 | 51.3 | 5.4 | – | –
C(=C1/CN2CCC1CC2)/c1ccc(C2OCCO2)cc1 | 16.1 | 82.1 | 18.5 | – | > 10 | > 1 | 46 | 25.4 | 5.5 | Not Active | 136 | 14.2 | 12.3 | – | –
c1ccc2cc(CC3CN4CCC3CC4)ccc2c1 (configuration not stated) | – | > 119 | – | – | 3 (≈ 0.754 µg/mL) | > 1 | 25.4 | – | 2.5 | Not Active | 98.2 | – | 1.8 | 26.4 | Activity (Leishmania amazonensis [12]): 11.2%; Activity (Leishmania amazonensis [10]): 3.5%; Activity (Leishmania amazonensis [11]): 9.3%; Activity (Leishmania amazonensis [13]): 49.6%
C(=C1/CN2CCC1CC2)/c1ccc2ccccc2c1 | – | 88.2 | – | – | 3 (≈ 0.748 µg/mL) | > 1 | 2.8 | – | 0.5 | Not Active | 25.6 | – | 0.9 | 57.8 | Activity (Leishmania amazonensis [13]): 42.2%
c1ccc(-c2ccc(CC3CN4CCC3CC4)cc2)cc1 (configuration not stated) | – | > 108 | – | – | 1 (≈ 0.277 µg/mL) | > 1 | 4.7 | – | 0.7 | Not Active | 20.5 | – | 2.8 | – | Activity (Leishmania amazonensis [14]): 10.4%; Activity (Leishmania amazonensis [15]): 8.2%; Activity (Leishmania amazonensis [16]): 30.3%; Activity (Leishmania amazonensis [17]): 51.1%
